Experimental data as given in ChEMBL document CHEMBL4673249, “Anticancer Effects of Honokiol via Mitochondrial Dysfunction Are Strongly Enhanced by the Mitochondria-Targeting Carrier Berberine” (J Med Chem, 2020).
The source made the active and inactive calls. The calls are words filed in the database; no cut-off is given here.

What was measured:
HepG2 [1] = experiment: Induction of apoptosis in human HepG2 cells assessed as early apoptotic cells at 2 uM after 24 hrs by annexin V/propidium iodide staining based flow cytometric analysis (reference value: 1.29%); type: functional
HepG2 [2] = experiment: Induction of apoptosis in human HepG2 cells assessed as late apoptotic cells at 2 uM after 24 hrs by annexin V/propidium iodide staining based flow cytometric analysis (reference value: 3.22%); type: functional
L02 = experiment: Induction of morphological changes in human L02 cells assessed as accumulation of cytoplasmic vacuoles at 4 uM after 24 hrs by optical microscopic method; type: cell-based; conditions: l02, 24 h
Procedure, shortened: (§1)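 Cells grown at 37 °C, 5% CO2 in media with 10% FBS and penicillin/streptomycin, then treated with compound. Cytoplasmic vacuoles judged by optical microscopy. Time course at 4 μM, or 10 h exposure across increasing concentrations.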

PC-3 = experiment: Induction of morphological changes in human PC3 cells assessed as accumulation of cytoplasmic vacuoles at 4 uM after 24 hrs by optical microscopic method; type: functional, cell-based; procedure, shortened: as §1
HepG2 [3] = experiment: Induction of cell death in human HepG2 cells at 3 uM after 12 hrs by MTT assay; type: functional, cell-based
HepG2 [4] = experiment: Induction of apoptosis in human HepG2 cells assessed as late apoptotic cells at 4 uM after 24 hrs in presence of z-VAD-fmk by annexin V/propidium iodide staining based flow cytometric analysis (reference value: 6.21%); type: functional
HepG2 [5] = experiment: Induction of apoptosis in human HepG2 cells assessed as viable cells at 4 uM after 24 hrs in presence of z-VAD-fmk by annexin V/propidium iodide staining based flow cytometric analysis (reference value: 92.8%); type: functional; conditions: read-out: Activity
HepG2 (Homo sapiens) = experiment: Induction of morphological changes in human HepG2 cells assessed as accumulation of cytoplasmic vacuoles at 4 uM after 24 hrs by optical microscopic method
HepG2 [6] = experiment: Induction of apoptosis in human HepG2 cells assessed as early apoptotic cells at 4 uM after 24 hrs in presence of z-VAD-fmk by annexin V/propidium iodide staining based flow cytometric analysis (reference value: 0.86%); type: functional
HepG2 [7] = experiment: Induction of apoptosis in human HepG2 cells after 24 hrs by annexin V/propidium iodide staining based flow cytometric analysis; type: functional, cell-based; conditions: dose 1-4 µM
HepG2 [8] = experiment: Induction of mitochondrial dysfunction in human HepG2 cells assessed as decrease in mitochondrial membrane […] at 1 to 4 uM after 24 hrs by JC-1 staining based flow cytometric analysis; type: functional, cell-based; conditions: dose 1-4 µM
Procedure, shortened: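 HepG2 cells in 6-well plates treated for 24 h at 37 °C, then trypsinized. Stained with JC-1 at a final 2.5 μg/mL for 30 min, washed three times, resuspended in PBS and read by flow cytometry.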

HepG2 [9] = experiment: Induction of apoptosis in human HepG2 cells assessed as early apoptotic cells at 4 uM after 24 hrs by annexin V/propidium iodide staining based flow cytometric analysis (reference value: 1.29%); type: functional
[10] = Ratio of HN drug uptake to test compound drug uptake in human HepG2 cells mitochondria at 5 uM after 12 hrs by HPLC analysis; type: ADME; conditions: hepg2, 12 h
Procedure, shortened: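 HepG2 cells treated with 5 μM compound or honokiol for 12 h. Mitochondria isolated with a kit by centrifugation at 600g then 11000g, 4 °C, 10 min each. Whole-cell and mitochondrial drug measured by HPLC on a C18 column, methanol-0.1% acetic acid (80:20), at 265 nm (derivative) and 210 nm (honokiol). Run thrice.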

HepG2 [11] = experiment: Induction of cell death in human HepG2 cells assessed as reduction in cell viability after 24 hrs in presence of z-VAD-fmk by MTT assay; type: functional, cell-based
Procedure, shortened: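 HepG2 cells pretreated with 20 μM z-VAD-fmk for 2 h, then exposed to a range of doses. Viability measured by MTT: 4 h at 37 °C, formazan in DMSO, absorbance at 570 nm.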

HepG2 [12] = experiment: Induction of apoptosis in human HepG2 cells assessed as decrease in pro-caspase 12 protein expression at 1 to 4 uM after 24 hrs by Western blot analysis; type: functional, cell-based; conditions: dose 1-4 µM
Procedure, shortened: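 HepG2 cells lysed in RIPA on ice for 20 min; protein measured by BCA. Lysates run on 10% SDS-PAGE and transferred to PVDF. Membranes blocked in 5% nonfat milk/TBST for 2 h, incubated with primary antibodies overnight at 4 °C, then HRP secondary antibody; bands detected by ECL.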

HepG2 [13] = experiment: Induction of apoptosis in human HepG2 cells assessed as viable cells at 1 uM after 24 hrs by annexin V/propidium iodide staining based flow cytometric analysis (reference value: 95.3%); type: functional; conditions: read-out: Activity
[14] = Drug localization n human HepG2 cells mitochondria by MitoTracker staining based confocal microscopic analysis; type: ADME
Procedure, shortened: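 HepG2 cells in glass-bottom dishes were exposed to compound, then stained with 150 nM MitoTracker Red CMXRos for 20 min. Compound's own blue fluorescence imaged against the red mitochondrial signal by confocal microscopy.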

HepG2 [15] = experiment: Induction of apoptosis in human HepG2 cells assessed as late apoptotic cells at 1 uM after 24 hrs by annexin V/propidium iodide staining based flow cytometric analysis (reference value: 3.22%); type: functional
HepG2 [16] = experiment: Induction of morphological changes in human HepG2 cells assessed as accumulation of cytoplasmic vacuoles at 4 uM after 24 hrs by optical microscopic method; type: functional, cell-based; procedure, shortened: as §1
HepG2 [17] = experiment: Induction of morphological changes in human HepG2 cells assessed as effect on size of vacuoles at 3 uM after 24 hrs in presence of z-VAD-fmk by microscopic analysis; type: functional, cell-based
Procedure, shortened: (§2)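 HepG2 cells preincubated with or without z-VAD-fmk (20 μM, 2 h), then treated with 3 μM compound. Vacuole number and size judged from optical microscopy images.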

HepG2 [18] = experiment: Induction of morphological changes in human HepG2 cells assessed as accumulation of vacuoles at 3 uM after 24 hrs in presence of Nec-1 by microscopic method; type: functional, cell-based
Procedure, shortened: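 HepG2 cells pretreated with necrostatin-1 (30 μM, 2 h), then exposed to 3 μM compound. Vacuoles imaged by optical microscopy after 24 h.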

HepG2 [19] = experiment: Induction of mitochondrial morphological changes in human HepG2 cells assessed as dilation of mitochondria by measuring vacuoles at 3 uM measured up to 30 hrs […] by TEM analysis; type: functional, cell-based; conditions: time hrs <=30
Procedure, shortened: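 HepG2 cells given 3 μM for 15 h or 30 h, then fixed in 2.5% glutaraldehyde at 4 °C overnight. Dehydrated through graded alcohols, embedded in resin and examined by transmission electron microscopy.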

HepG2 [20] = experiment: Induction of apoptosis in human HepG2 cells assessed as viable cells at 4 uM after 24 hrs by annexin V/propidium iodide staining based flow cytometric analysis (reference value: 95.3%); type: functional; conditions: read-out: Activity
HepG2 [21] = experiment: Induction of mitochondrial dysfunction in human HepG2 cells assessed as dispersive puncta formation at 2 to 4 uM after 12 hrs by calcein-AM staining based fluorescence microscopic analysis; type: functional, cell-based; conditions: dose 2-4 µM
Procedure, shortened: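 HepG2 cells in glass-bottom plates treated for 12 h. Co-loaded with 1.5 μM calcein-AM and 5 mM CoCl2 in DMEM at 37 °C for 20 min; CoCl2 quenches cytosolic calcein. Washed three times with PBS and imaged by fluorescence microscopy through a 525-nm bandpass filter.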

HepG2 [22] = experiment: Induction of morphological changes in human HepG2 cells assessed as effect on number of vacuoles at 3 uM after 24 hrs in presence of z-VAD-fmk by microscopic analysis; type: functional, cell-based; procedure, shortened: as §2

With `C=CCc1ccc(O)c(-c2ccc(OCCCCCc3c4[n+](cc5c(OC)c(OC)ccc35)CCc3cc5c(cc3-4)OCO5)c(CC=C)c2)c1.[I-]` the Activity (HepG2 [1]) was 3.03%, the Activity (HepG2 [2]) was 3.51% and the Activity (L02) was “Active”. The Activity (PC-3) was “Active”, the Activity (HepG2 [3]) was “Active” and the Activity (HepG2 [4]) was 19.9%. The viability at 4 µM (HepG2 [5]) was 73%, the Activity (HepG2 (Homo sapiens)) was “Active” and the Activity (HepG2 [6]) was 6.59%. The Activity (HepG2 [7]) was “Dose-dependent effect”, the Activity (HepG2 [8]) was “Active” and the Activity (HepG2 [9]) was 7.91%. For the same molecule, the Ratio [10] was 3.7, the Activity (HepG2 [11]) was “Active” and the Activity (HepG2 [12]) was “Active”. The viability at 1 µM (HepG2 [13]) was 93.3%, the Drug uptake [14] was “Active” and the Activity (HepG2 [15]) was 3.21%. The Activity (HepG2 [16]) was “Active”, the Activity (HepG2 [17]) was “inactive” and the Activity (HepG2 [18]) was “Active”. For the same molecule, the Activity (HepG2 [19]) was “Active”, the viability at 4 µM (HepG2 [20]) was 73.3% and the Activity (HepG2 [21]) was “Active”. For the same molecule, the Activity (HepG2 [22]) was “inactive”.
